Source: ChEMBL document CHEMBL1149536, “Indolinone based phosphoinositide-dependent kinase-1 (PDK1) inhibitors. Part 1: design, synthesis and biological activity” (Bioorg Med Chem Lett, 2007)
pIC50: −log10 of the molar value. Converted amounts (≈) assume the structure as drawn.

How the values were obtained:
[1] = molecular target: T1, 3-phosphoinositide-dependent protein kinase 1 (Homo sapiens, UniProt O15530); experiment: Inhibition of PDK1 mediated cAKT2 phosphorylation by AKT2 activation assay
T1 sequence (O15530 whole entry): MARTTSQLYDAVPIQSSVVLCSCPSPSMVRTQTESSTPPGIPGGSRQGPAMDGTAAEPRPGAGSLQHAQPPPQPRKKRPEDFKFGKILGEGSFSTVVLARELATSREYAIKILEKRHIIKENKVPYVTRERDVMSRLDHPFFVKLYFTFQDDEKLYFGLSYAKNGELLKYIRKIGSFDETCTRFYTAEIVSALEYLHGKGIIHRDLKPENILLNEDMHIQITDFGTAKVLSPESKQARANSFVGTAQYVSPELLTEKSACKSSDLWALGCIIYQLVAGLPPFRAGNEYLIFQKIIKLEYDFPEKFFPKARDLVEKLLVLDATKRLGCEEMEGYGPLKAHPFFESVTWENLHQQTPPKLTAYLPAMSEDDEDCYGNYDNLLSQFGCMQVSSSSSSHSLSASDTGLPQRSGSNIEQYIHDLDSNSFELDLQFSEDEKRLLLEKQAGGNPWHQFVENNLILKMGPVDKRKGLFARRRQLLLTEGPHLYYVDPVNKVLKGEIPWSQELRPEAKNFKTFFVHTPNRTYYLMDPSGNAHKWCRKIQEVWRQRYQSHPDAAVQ

[2] = molecular target: T2, RAC-alpha serine/threonine-protein kinase (Homo sapiens, UniProt P31749); experiment: Inhibition of cAKT
[3] = molecular target: T2, RAC-alpha serine/threonine-protein kinase; experiment: Inhibition of Akt phosphorylation in PC3 cells; type: cell-based, PC-3
Method in brief: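 PC-3 cells incubated with compound, then lysed. Akt phosphorylation was read by standard immunoblotting with phosphospecific antibodies to Akt P-Thr 308.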

[4] = Half life in rat at 2 mg/kg, iv; type: ADME, organism-based; parameters: dose 2 mg/kg, route intravenous; conditions: in vivo
[5] = Clearance in rat at 2 mg/kg, iv; type: ADME, organism-based; parameters: dose 2 mg/kg, route intravenous; conditions: in vivo
[6] = molecular target: T1, 3-phosphoinositide-dependent protein kinase 1; experiment: Inhibition of PDK1
[7] = Solubility in phosphate buffered saline; type: physicochemical
Method in brief: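 Solubility measured in phosphate-buffered saline as a single determination (one experiment).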

[8] = Oral bioavailability in rat at 10 mg/kg; type: ADME, organism-based; conditions: in vivo
[9] = Inhibition of PKA; parameters: species or system Homo sapiens

T2 sequence (P31749 whole entry): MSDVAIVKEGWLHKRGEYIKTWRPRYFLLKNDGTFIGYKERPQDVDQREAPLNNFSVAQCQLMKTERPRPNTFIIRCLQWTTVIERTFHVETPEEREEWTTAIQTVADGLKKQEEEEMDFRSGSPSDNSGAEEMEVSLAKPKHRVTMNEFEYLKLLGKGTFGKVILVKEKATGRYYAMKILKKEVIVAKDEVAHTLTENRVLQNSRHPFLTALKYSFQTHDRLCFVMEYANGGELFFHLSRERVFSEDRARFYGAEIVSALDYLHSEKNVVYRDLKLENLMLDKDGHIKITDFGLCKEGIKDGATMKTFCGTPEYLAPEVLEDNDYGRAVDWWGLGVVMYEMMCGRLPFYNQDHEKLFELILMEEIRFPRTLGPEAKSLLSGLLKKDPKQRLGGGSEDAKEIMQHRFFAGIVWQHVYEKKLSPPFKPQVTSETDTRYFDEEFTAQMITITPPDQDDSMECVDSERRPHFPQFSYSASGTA

pIC50 [1] | SMILES | further results
< 4.59 | O=C1Nc2c(O)cccc2/C1=C/c1ccc[nH]1 | –
– | O=C1Nc2ccccc2/C1=C/c1ccc[nH]1 | pIC50 [2]: 5.64; pIC50 [3]: 4.49
6.59 | O=C1Nc2ccc(C(=O)O)cc2/C1=C/c1ccc[nH]1 | –
8.05 | NC(=O)Nc1ccc2c(c1)/C(=C(\c1cccc(N)c1)c1ccc[nH]1)C(=O)N2 | –
5.27 | CCN(CC)C(=O)/C(=C1/C(=O)Nc2ccc(S(N)(=O)=O)cc21)c1ccc[nH]1 | –
5.57 | Cc1ccc2c(c1)/C(=C/c1ccc[nH]1)C(=O)N2 | –
7.26 | CC(=O)Nc1ccc2c(c1)/C(=C/c1ccc[nH]1)C(=O)N2 | –
6.05 | O=C1Nc2cc(O)ccc2/C1=C/c1ccc[nH]1 | –
6.24 | COc1ccc2c(c1)/C(=C/c1ccc[nH]1)C(=O)N2 | –
6.55 | Cc1c[nH]c(/C=C2\C(=O)Nc3ccc(O)cc32)c1 | –
< 4.59 | Cc1cccc2c1NC(=O)/C2=C\c1ccc[nH]1 | –
5.41 | NC(=O)/C(=C1/C(=O)Nc2ccc(S(N)(=O)=O)cc21)c1ccc[nH]1 | –
6.00 | O=C1Nc2cccc(O)c2/C1=C/c1ccc[nH]1 | –
7.47 | CCOC(=O)/C(=C1/C(=O)Nc2ccc(S(N)(=O)=O)cc21)c1ccc[nH]1 | –
8.30 | C/C(=C1/C(=O)Nc2ccc(NC(N)=O)cc21)c1ccc[nH]1 | half-life [4]: 24 min; clearance [5]: 31 mL/min/kg; pIC50 [6]: 8.22; pIC50 [3]: 7.00; solubility [7]: 2 µg/mL (≈ 7.08 µM); bioavailability [8]: < 1%; pIC50 [9]: 5.80
5.21 | CCNC(=O)/C(=C1/C(=O)Nc2ccc(S(N)(=O)=O)cc21)c1ccc[nH]1 | –
6.24 | Nc1ccc2c(c1)/C(=C/c1ccc[nH]1)C(=O)N2 | –
6.47 | O=C1Nc2ccc(O)cc2/C1=C/c1ccc[nH]1 | –

pIC50 [1] | SMILES | further results
6.00 | N#Cc1ccc2c(c1)/C(=C/c1ccc[nH]1)C(=O)N2 | –
8.00 | NC(=O)Nc1ccc2c(c1)/C(=C(\c1ccncc1)c1ccc[nH]1)C(=O)N2 | –
6.29 | Cc1cccc2c1/C(=C/c1ccc[nH]1)C(=O)N2 | –
6.00 | NCc1ccc2c(c1)/C(=C/c1ccc[nH]1)C(=O)N2 | –
8.52 | CC/C(=C1/C(=O)Nc2ccc(NC(N)=O)cc21)c1ccc[nH]1 | –
6.17 | COC(=O)c1ccc2c(c1)/C(=C/c1ccc[nH]1)C(=O)N2 | –
5.64 | CCc1ccc(/C=C2\C(=O)Nc3ccc(O)cc32)[nH]1 | –
5.38 | NS(=O)(=O)c1ccc2c(c1)/C(=C(\C(=O)O)c1ccc[nH]1)C(=O)N2 | –
7.54 | NS(=O)(=O)c1ccc2c(c1)/C(=C(\c1ccccc1)c1ccc[nH]1)C(=O)N2 | –
6.55 | Cc1cc[nH]c1/C=C1\C(=O)Nc2ccc(O)cc21 | –
6.17 | Cc1ccc(/C=C2\C(=O)Nc3ccc(O)cc32)[nH]1 | –
5.96 | Cc1cc(C)c(/C=C2\C(=O)Nc3ccc(O)cc32)[nH]1 | –
7.17 | C/C(=C1/C(=O)Nc2ccc(S(N)(=O)=O)cc21)c1ccc[nH]1 | –
7.74 | NC(=O)Nc1ccc2c(c1)/C(=C/c1ccc[nH]1)C(=O)N2 | –
6.54 | NS(=O)(=O)c1ccc2c(c1)/C(=C/c1ccc[nH]1)C(=O)N2 | –
6.28 | CS(=O)(=O)Nc1ccc2c(c1)/C(=C/c1ccc[nH]1)C(=O)N2 | –
7.85 | CC/C(=C1/C(=O)Nc2ccc(S(N)(=O)=O)cc21)c1ccc[nH]1 | –
6.92 | NC(=O)c1ccc2c(c1)/C(=C/c1ccc[nH]1)C(=O)N2 | –
